Experimental findings from ChEMBL document CHEMBL1129271, “Synthesis and biological evaluation of certain alkenyldiarylmethanes as anti-HIV-1 agents which act as non-nucleoside reverse transcriptase inhibitors” (J Med Chem, 1996) are described below.

pEC50, pIC50: −log10 of the molar value. Active and inactive are the calls of the source. The calls are words filed in the database; no cut-off is given here.

The term pIC50 denotes the negative decadic logarithm of the IC50, by convention in mol/L. A high value points to a small IC50. In general, pEC50 refers to the negative decadic logarithm of the EC50, by convention in mol/L. High values mean a small EC50, low ones a large EC50.

Series [1] deals with CCRF-CEM. In words: The compound was tested for cytotoxicity in CEM-SS cells for mock-infected CEM cells. In kind it is functional, cell-based. The note with it: Homo sapiens. The method, boiled down:
(§1)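 XTT-based microtiter assay of protection from HIV-1 cytopathic effect in CEM-SS cells, read as percent of uninfected drug-free control. EC50 is the concentration giving 50% protection in infected cultures. IC50 is the concentration giving 50% death of mock-infected cells. Values are averages of at least two determinations. Results were confirmed by supernatant RT and p24 levels.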

Series [2] can be described thus: (§2) The therapeutic index of the compound is evaluated. The note with it: read-out: IC50/EC50.
Series [3] relates to CCRF-CEM. Description: The compound was evaluated for prevention of the cytopathic effect of HIV-1 for cytopathicity of HIV-1RF in CEM-SS cells. In kind it is functional, cell-based. To be noted: Homo sapiens. In a few lines: as §1
In general terms: Cytopathic effects are the visible damage that an infection or toxin causes in cultured cells.

Series [4] deals with CCRF-CEM. In words: 50% cytotoxic concentration for mock-infected CEM cells. In kind it is functional, cell-based. To be noted: Homo sapiens. In a few lines: as §1
Series [5] in a line: as §2. In kind it is functional.
Series [6] has as its system CCRF-CEM. In words: (§3) The compound was evaluated for prevention of the cytopathic effect of HIV-1 for cytopathicity of HIV-1RF in CEM-SS cells; NA= not active. The format is functional, cell-based, Homo sapiens. The method, boiled down:
as §1

The subject of series [7] is CCRF-CEM. The series is described as §3. The format is functional, cell-based. The note with it: Homo sapiens. The method, boiled down:
as §1

The compound `COC(=O)c1cc(C(=CCCBr)c2cc(Cl)c(OC)c(C(=O)OC)c2)cc(Cl)c1OC` gave a pIC50 in the series with CCRF-CEM [1] of 4.74. In addition, in series [2], the selectivity ratio worked out at 2.2. For the same compound, the pEC50 in the series on CCRF-CEM [3] is 5.10.
In turn, `CCCCCC=C(c1cc(Cl)c(OC)c(C(=O)OC)c1)c1cc(Cl)c(OC)c(C(=O)OC)c1` gave a pIC50 in the series on CCRF-CEM [4] of under 4.54. In series [5], this compound displayed an IC50/EC50 of over 1.8. In the series on CCRF-CEM [3], this compound showed a pEC50 of 4.80.
Take `CCCCCC=C(c1cc(Cl)c(O)c(C(=O)NO)c1)c1cc(Cl)c(O)c(C(=O)NO)c1`: in the series with CCRF-CEM [1], the pIC50 is 4.43. Moreover, the EC50 entry in the series on CCRF-CEM [6] is on record as “Not Active”.
Turning to `CCCCCC=C(c1cc(Cl)c(OC)c(C(=O)O)c1)c1cc(Cl)c(OC)c(C(=O)O)c1`, in the series on CCRF-CEM [4], the pIC50 was 4.08. Moreover, the NA result with CCRF-CEM [7] is “inactive”.
With `CCCCCCCCCC=C(c1cc(Br)c(OC)c(C(=O)OC)c1)c1cc(Br)c(OC)c(C(=O)OC)c1`, the pIC50 with CCRF-CEM [1] is under 4.52. This compound also showed a pEC50 in the series on CCRF-CEM [3] of under 4.52.
Turning to `CCCCCC=C(c1cc(Br)cc(C(=O)OC)c1OC)c1cc(Br)cc(C(=O)OC)c1OC`, the pIC50 with CCRF-CEM [1] was 4.36. In the series with CCRF-CEM [6], the EC50 result is listed as “Not Active”.
On the same counts, the results for `CCCCCC=C(c1cc(Br)c(O)c(C(=O)O)c1)c1cc(Br)c(O)c(C(=O)O)c1.N.N` are 3.82 and “Not Active”.
In the series with CCRF-CEM [4], `CCCCCC=C(c1cc(Cl)c(OC)c(C(=O)NC)c1)c1cc(Cl)c(OC)c(C(=O)NC)c1` gave a pIC50 of 4.68. In addition, the EC50 result in the series on CCRF-CEM [6] is “Not Active”.
For `CCCCCC=C(c1cc(Cl)c(OC)c(C(=O)N(C)C)c1)c1cc(Cl)c(OC)c(C(=O)N(C)C)c1` the same measures were 4.68 and “Not Active”.
On the same counts, the results for `CCCCCC=C(c1cc(Cl)c(OC)c(C(N)=O)c1)c1cc(Cl)c(OC)c(C(N)=O)c1` are 4.51 and “Not Active”.
In the case of `CCCCCCCCCCCCCCCC=C(c1cc(Br)c(OC)c(C(=O)OC)c1)c1cc(Br)c(OC)c(C(=O)OC)c1`, in the series on CCRF-CEM [1], the pIC50 is under 4.55. In the series on CCRF-CEM [3], this compound gave a negative logarithm of the EC50 (pEC50) of under 4.55.
Take `CCCCCC=C(c1cc(Cl)c(O)c(C(=O)O)c1)c1cc(Cl)c(O)c(C(=O)O)c1`: the pIC50 in the series with CCRF-CEM [4] is under 4.04. This compound gave a pEC50 in the series with CCRF-CEM [3] of under 4.04.
